# Results as given in ChEMBL document CHEMBL1255453, “Affinity of ceftaroline and other beta-lactams for penicillin-binding proteins from Staphylococcus aureus and Streptococcus pneumoniae” (Antimicrob Agents Chemother, 2010).
# Columns and labels:
# Streptococcus pneumoniae [1] = test: Antibacterial activity against penicillin-resistant Streptococcus pneumoniae 2688 by macrodilution method; format: functional
# Procedure, shortened: (§1)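 CLSI broth macrodilution MICs. The S. aureus set is 5 MRSA strains (hVISA, VISA, VRSA) plus 1 MSSA. The S. pneumoniae set is 7 clonally unrelated clinical isolates, categorised by penicillin G against 2006 CLSI M100-S17 criteria (resistant ≥2 μg/ml, susceptible ≤0.06 μg/ml).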
# Streptococcus pneumoniae [2] = test: Antibacterial activity against penicillin-resistant Streptococcus pneumoniae 1394 by macrodilution method; format: functional; procedure, shortened: as §1
# Staphylococcus aureus [3] = test: Antibacterial activity against methicillin-, vancomycin-susceptible Staphylococcus aureus ATCC 29213 by macrodilution method; format: functional; procedure, shortened: as §1
# MecA [4] = target: T1, MecA (Staphylococcus aureus, UniProt Q7DHH4); test: Binding affinity to methicillin-resistant, heteroresistant vancomycin-intermediate, beta-lactamase-negative Staphylococcus aureus 873 PBP2a by competitive binding assay
# T1 sequence (Q7DHH4 whole entry): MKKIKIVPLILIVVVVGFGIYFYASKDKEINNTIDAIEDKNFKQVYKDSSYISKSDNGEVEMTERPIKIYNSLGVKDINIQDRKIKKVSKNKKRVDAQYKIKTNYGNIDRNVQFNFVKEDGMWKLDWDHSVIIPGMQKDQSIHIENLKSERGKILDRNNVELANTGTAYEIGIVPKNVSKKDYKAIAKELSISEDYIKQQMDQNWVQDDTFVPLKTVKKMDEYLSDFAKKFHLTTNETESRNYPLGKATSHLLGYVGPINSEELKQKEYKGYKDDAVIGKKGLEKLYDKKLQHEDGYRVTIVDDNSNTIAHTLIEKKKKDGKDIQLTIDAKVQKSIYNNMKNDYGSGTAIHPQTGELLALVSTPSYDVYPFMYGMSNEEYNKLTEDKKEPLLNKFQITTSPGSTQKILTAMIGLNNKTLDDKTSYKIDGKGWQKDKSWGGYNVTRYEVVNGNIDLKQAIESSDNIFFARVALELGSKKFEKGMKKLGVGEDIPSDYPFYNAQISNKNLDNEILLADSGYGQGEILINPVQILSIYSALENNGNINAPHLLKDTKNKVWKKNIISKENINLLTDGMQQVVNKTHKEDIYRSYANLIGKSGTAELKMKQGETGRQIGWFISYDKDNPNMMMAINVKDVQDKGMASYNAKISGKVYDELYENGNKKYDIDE
# Procedure, shortened: (§2)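 MRSA grown in brain heart infusion and harvested in exponential phase (OD600 0.3–0.4). Membranes prepared by lysozyme/lysostaphin/DNase, freeze-thaw and sonication, then ultracentrifugation. Membranes preincubated with clavulanic acid 1 mg/ml to saturate PBPs other than PBP2a. Then β-lactam 10 min at 37°C and Bocillin FL 40 μg/ml, 15 min at 37°C. SDS-PAGE fluorescence; IC50 = 50% inhibition of Bocillin FL binding; 3 isolations.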
# [5] = Binding affinity to methicillin-resistant, vancomycin-intermediate, beta-lactamase-positive Staphylococcus aureus 1287 PBP3 by competitive binding assay
# Streptococcus pneumoniae [6] = test: Antibacterial activity against penicillin-resistant Streptococcus pneumoniae 24 by macrodilution method; format: functional; procedure, shortened: as §1
# [7] = Binding affinity to methicillin-, vancomycin-resistant, beta-lactamase-positive Staphylococcus aureus 510 PBP2 by competitive binding assay
# Staphylococcus aureus [8] = test: Antibacterial activity against methicillin-resistant, vancomycin-intermediate, beta-lactamase-positive Staphylococcus aureus 1287 by macrodilution method; format: functional; procedure, shortened: as §1
# [9] = Binding affinity to methicillin-, linezolid-resistant, vancomycin-intermediate, beta-lactamase-positive Staphylococcus aureus 2149A PBP3 by competitive binding assay
# [10] = Binding affinity to methicillin-, vancomycin-susceptible Staphylococcus aureus ATCC 29213 PBP3 by competitive binding assay
# Procedure, shortened: (§3)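 MSSA grown in brain heart infusion broth and harvested at OD600 0.3–0.4. Lysed with lysozyme, lysostaphin, DNase I, freeze-thaw and sonication; membranes collected at 100,000 × g. Membranes (100 μg protein) incubated with β-lactam 10 min at 37°C, then Bocillin FL 40 μg/ml, 15 min at 37°C. SDS-PAGE, fluorescence at 520 nm. IC50 is 50% inhibition of Bocillin FL binding; 3 membrane isolations.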
# Streptococcus pneumoniae [11] = test: Antibacterial activity against penicillin-susceptible Streptococcus pneumoniae 1076 by macrodilution method; format: functional; procedure, shortened: as §1
# MecA [12] = target: T1, MecA; test: Binding affinity to against methicillin-, daptomycin-resistant, vancomycin-intermediate, beta-lactamase-positive Staphylococcus aureus 25 PBP2a by competitive binding assay
# Procedure, shortened: (§4)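 MRSA strain harvested in stationary phase (OD600 >2.00). Membranes prepared by enzymatic lysis, freeze-thaw, sonication and ultracentrifugation, then preincubated with clavulanic acid 1 mg/ml. β-Lactam competition 10 min at 37°C, then Bocillin FL 40 μg/ml, 15 min at 37°C. SDS-PAGE, 520 nm imaging; IC50 = 50% inhibition of Bocillin FL labeling; 3 membrane isolations.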
# MecA [13] = target: T1, MecA; test: Binding affinity to methicillin-, linezolid-resistant, vancomycin-intermediate, beta-lactamase-positive Staphylococcus aureus 2149A PBP2a by competitive binding assay; procedure, shortened: as §2
# [14] = Binding affinity to methicillin-resistant, vancomycin-intermediate, beta-lactamase-positive Staphylococcus aureus 1287 PBP1 by competitive binding assay
# [15] = Binding affinity to methicillin-resistant, vancomycin-intermediate, beta-lactamase-positive Staphylococcus aureus 1287 PBP2 by competitive binding assay
# [16] = Binding affinity to methicillin-, linezolid-resistant, vancomycin-intermediate, beta-lactamase-positive Staphylococcus aureus 2149A PBP4 by competitive binding assay
# [17] = Binding affinity to methicillin-, vancomycin-susceptible Staphylococcus aureus ATCC 29213 PBP2 by competitive binding assay; procedure, shortened: as §3
# MecA [18] = target: T1, MecA; test: Binding affinity to methicillin-, vancomycin-resistant, beta-lactamase-positive Staphylococcus aureus 510 PBP2a by competitive binding assay; procedure, shortened: as §2
# Staphylococcus aureus [19] = test: Antibacterial activity against methicillin-, daptomycin-resistant, vancomycin-intermediate, beta-lactamase-positive Staphylococcus aureus 25 by macrodilution method; format: functional; procedure, shortened: as §1
# Staphylococcus aureus [20] = test: Antibacterial activity against methicillin-resistant, heteroresistant vancomycin-intermediate, beta-lactamase-negative Staphylococcus aureus 873 by macrodilution method; format: functional; procedure, shortened: as §1
# [21] = Binding affinity to against methicillin-, daptomycin-resistant, vancomycin-intermediate, beta-lactamase-positive Staphylococcus aureus 25 PBP1 by competitive binding assay; procedure, shortened: as §4
# [22] = Binding affinity to methicillin-resistant, vancomycin-intermediate, beta-lactamase-positive Staphylococcus aureus 1287 PBP4 by competitive binding assay
# [23] = Binding affinity to methicillin-, vancomycin-susceptible Staphylococcus aureus ATCC 29213 PBP4 by competitive binding assay
# Procedure, shortened: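 S. aureus grown in brain heart infusion broth and harvested at OD600 0.3 to 0.4. Membranes were prepared by lysozyme/lysostaphin/DNase I treatment, freeze-thaw, sonication and ultracentrifugation. Membranes (100 μg total protein) were preincubated with β-lactam for 10 min at 37°C, then labeled with 40 μg/ml Bocillin FL for 15 min at 37°C. SDS-PAGE with fluorescence imaging at 520 nm. IC50 is 50% inhibition of Bocillin FL binding; 3 membrane isolations.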
# Streptococcus pneumoniae [24] = test: Antibacterial activity against penicillin-resistant Streptococcus pneumoniae 2527 by macrodilution method; format: functional; procedure, shortened: as §1
SMILES,MIC (Streptococcus pneumoniae [1]) [µg/mL],MIC (Streptococcus pneumoniae [2]) [µg/mL],MIC (Staphylococcus aureus [3]) [µg/mL],IC50 (MecA [4]) [µM],IC50 [5] [µg/mL],MIC (Streptococcus pneumoniae [6]) [µg/mL],IC50 [7] [µg/mL],MIC (Staphylococcus aureus [8]) [µg/mL],IC50 [9] [µg/mL],IC50 [10] [µg/mL],MIC (Streptococcus pneumoniae [11]) [µg/mL],IC50 (MecA [12]) [µM],IC50 (MecA [13]) [µM],IC50 [14] [µg/mL],IC50 [15] [µg/mL],IC50 [16] [µg/mL],IC50 [17] [µg/mL],IC50 (MecA [18]) [µM],MIC (Staphylococcus aureus [19]) [µg/mL],MIC (Staphylococcus aureus [20]) [µg/mL],further results
CO/N=C(\C(=O)N[C@@H]1C(=O)N2C(C(=O)O)=C(COC(C)=O)CS[C@H]12)c1csc(N)n1 [CEFOTAXIME],16,4,2,> 281,1,1,0.25,4,2,1,0.03,1.1,> 281,1,1,> 128,0.25,2.2,> 64,> 64,IC50 [21]: 16 µg/mL; IC50 [22]: > 128 µg/mL; IC50 [23]: > 8 µg/mL; MIC (Streptococcus pneumoniae [24]): 0.015 µg/mL
CO/N=C(\C(=O)N[C@@H]1C(=O)N2C(C(=O)O)=C(CSc3nc(=O)c(O)nn3C)CS[C@H]12)c1csc(N)n1 [CEFTRIAXONE],8,2,2,> 231,1,2,0.25,8,2,1,0.03,0.451,3.61,1,1,> 128,0.25,1.8,> 64,> 64,IC50 [21]: 16 µg/mL; IC50 [22]: > 128 µg/mL; IC50 [23]: > 8 µg/mL; MIC (Streptococcus pneumoniae [24]): 0.03 µg/mL
CC1(C)S[C@@H]2[C@H](NC(=O)Cc3ccccc3)C(=O)N2[C@H]1C(=O)O [PENICILLIN G],8,4,1,191,0.25,4,64,32,2,1,0.03,12,5.98,4,4,> 128,8,191,64,8,IC50 [21]: 0.5 µg/mL; IC50 [22]: 4 µg/mL; IC50 [23]: > 8 µg/mL; MIC (Streptococcus pneumoniae [24]): 2 µg/mL
